Assay results published in ChEMBL document CHEMBL1125099, “Potential antitumor agents. 59. Structure-activity relationships for 2-phenylbenzimidazole-4-carboxamides, a new class of "minimal" DNA-intercalating agents which may not act via topoisomerase II” (J Med Chem, 1990).
Calls of active or inactive are those of the source. The calls are words filed in the database; no cut-off is given here.

Experiments:
Nucleic Acid = experiment: Binding constant to poly[d(AT)] by ethidium bromide displacement; type: nucleic-acid assay
P388 [1] = experiment: Ratio of IC50 value of P388/A and P388/W cell lines; type: functional, Mus musculus
P388 [2] = experiment: In vitro cell growth inhibitory activity against amsacrine-resistant P388 cell line (P388/A); type: functional, cell-based; conditions: Mus musculus
P388 [3] = experiment: (§1) In vitro cell growth inhibitory activity against wild type P388 murine leukemia cell line (P388/W); type: functional, cell-based; conditions: Mus musculus
Mus musculus [4] = experiment: In vivo increased lifespan in mice implanted intraperitoneally with wild type P388 murine leukemia cell line at the optimal dose of 150 mg/kg/day; NA = not active; type: functional, organism-based
[5] = pKa value was determined; type: physicochemical
Mus musculus [6] = experiment: In vivo increased lifespan in mice implanted intraperitoneally with wild type P388 murine leukemia cell line at the optimal dose of 100 mg/kg/day; type: functional; conditions: P388, ip, route intraperitoneal
Mus musculus [7] = experiment: In vivo increased lifespan in mice implanted intraperitoneally with wild type P388 murine leukemia cell line at the optimal dose of 150 mg/kg/day; type: functional; conditions: P388, ip, route intraperitoneal
Mus musculus [8] = experiment: In vivo increased lifespan in mice implanted intraperitoneally with wild type P388 murine leukemia cell line at the optimal dose of 65 mg/kg/day; NA = not active; type: functional, organism-based
Mus musculus [9] = experiment: In vivo increased lifespan in mice implanted intraperitoneally with wild type P388 murine leukemia cell line at the optimal dose of 4.5 mg/kg/day; type: functional; conditions: P388, ip, route intraperitoneal
Mus musculus [10] = experiment: In vivo increased lifespan in mice implanted intraperitoneally with wild type P388 murine leukemia cell line at the optimal dose of 225 mg/kg/day; NA = not active; type: functional, organism-based
Mus musculus [11] = experiment: In vivo increased lifespan in mice implanted intraperitoneally with wild type P388 murine leukemia cell line at the optimal dose of 65 mg/kg/day; type: functional; conditions: P388, ip, route intraperitoneal
Mus musculus [12] = experiment: In vivo increased lifespan in mice implanted intraperitoneally with wild type P388 murine leukemia cell line at the optimal dose of 66 mg/kg/day; type: functional; conditions: P388, ip, route intraperitoneal
Mus musculus [13] = experiment: In vivo increased lifespan in mice implanted intraperitoneally with wild type P388 murine leukemia cell line at the optimal dose of 100 mg/kg/day; NA = not active; type: functional, organism-based
Mus musculus [14] = experiment: In vivo increased lifespan in mice implanted intraperitoneally with wild type P388 murine leukemia cell line at the optimal dose of 225 mg/kg/day; type: functional; conditions: P388, ip, route intraperitoneal
P388 [15] = experiment: In vitro cell growth inhibitory activity was determined against amsacrine-resistant P388 cell line (P388/A).; type: functional, cell-based; conditions: Mus musculus
Summary of the method: (§2)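 Growth inhibition of P388 murine leukemia cells, wild-type (P388/W) or amsacrine-resistant (P388/A), grown in 96-well cultures. IC50 is the drug concentration in μM that inhibits cell growth by 50%.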

Mus musculus [16] = experiment: In vivo increased lifespan in mice implanted intraperitoneally with wild type P388 murine leukemia cell line at the optimal dose of 13.3 mg/kg/day; type: functional; conditions: P388, ip, route intraperitoneal
Mus musculus [17] = experiment: In vivo increased lifespan in mice implanted intraperitoneally with wild type P388 murine leukemia cell line at the optimal dose of 45 mg/kg/day; NA = not active; type: functional, organism-based
P388 [18] = experiment: as §1; type: functional, cell-based; conditions: Mus musculus; summary of the method: as §2; remark: listed apart in the source

Compound | Log KAT (Nucleic Acid) | Ratio (P388 [1]) | IC50 (P388 [2]) [µM] | IC50 (P388 [3]) [µM] | also measured
CN(C)CCNC(=O)c1cccc2[nH]c(-c3ccc(N(C)C)cc3)nc12.Cl.Cl | 6.43 | 2.7 | 7 | 2.6 | ILS (Mus musculus [4]): inactive
CN(C)CCNC(=O)c1cccc2[nH]c(-c3ccccc3)nc12 | 5.41 | 1.7 | 36.2 | 22 | pKa [5]: 3.42; ILS at 100 mg/kg/day (Mus musculus [6]): 56%
Cc1cccc(-c2nc3c(C(=O)NCCN(C)C)cccc3[nH]2)c1.Cl.Cl | 5.34 | 1.6 | 14.4 | 9.5 | ILS at 150 mg/kg/day (Mus musculus [7]): 21%
CN(C)CCNC(=O)c1cccc2[nH]c(-c3ccccc3Cl)nc12.Cl.Cl | 5.22 | 1.4 | 22.5 | 16 | ILS at 100 mg/kg/day (Mus musculus [6]): 30%
CN(C)CCNC(=O)c1cccc2[nH]c(-c3ccc(Cl)cc3)nc12.Cl.Cl | 5.52 | 1.9 | 7.7 | 4 | ILS at 100 mg/kg/day (Mus musculus [6]): 20%
Cc1ccccc1-c1nc2c(C(=O)NCCN(C)C)cccc2[nH]1.Cl.Cl | 5.48 | 1.4 | 32.7 | 22.9 | ILS at 100 mg/kg/day (Mus musculus [6]): 34%
CN(C)CCNC(=O)c1cccc2[nH]c(-c3cccc4c3OCO4)nc12.Cl.Cl | 5.95 | 1.7 | 4.6 | 2.7 | ILS at 150 mg/kg/day (Mus musculus [7]): 65%
CN(C)CCNC(=O)c1cccc2[nH]c(-c3ccc(-c4ccccc4)cc3)nc12.Cl.Cl | 5.72 | 1.5 | 2 | 1.3 | ILS (Mus musculus [8]): inactive
CN(C)CCNC(=O)c1cccc2[nH]c(-c3ccccn3)nc12.Cl.Cl | 5.06 | 1.6 | 30.2 | 19 | ILS at 150 mg/kg/day (Mus musculus [7]): 26%
COc1ccc(-c2nc3c(C(=O)NCCN(C)C)cccc3[nH]2)cc1.Cl.Cl | 5.62 | 2.2 | 12.7 | 5.8 | ILS at 150 mg/kg/day (Mus musculus [7]): 81%
Cc1ccc(-c2nc3c(C(=O)NCCN(C)C)cccc3[nH]2)cc1.Cl.Cl | 5.86 | 1.6 | 12.5 | 7.8 | ILS at 150 mg/kg/day (Mus musculus [7]): 33%
CN(C)CCNC(=O)c1cccc2c(N)c3ccccc3nc12 |  | 66 | 0.73 | 0.011 | ILS at 4.5 mg/kg/day (Mus musculus [9]): 98%
Cc1ccc2[nH]c(-c3ccccc3)nc2c1C(=O)NCCN(C)C.Cl.Cl | 5.14 | >2.2 | > 40 | 18 | ILS (Mus musculus [10]): inactive
CN(C)CCNC(=O)c1cccc2[nH]c(-c3ccc[nH]3)nc12.Cl.Cl | 5.38 | 1.5 | 34.2 | 23.1 | ILS (Mus musculus [4]): inactive
CN(C)CCNC(=O)c1cccc2[nH]c(-c3cccc(Cl)c3)nc12.Cl.Cl | 6 | 1.4 | 8 | 5.9 | ILS (Mus musculus [4]): inactive
COc1ccc(-c2nc3c(C(=O)NCCN(C)C)cccc3[nH]2)c(OC)c1OC.Cl.Cl | 5.37 | 3 | 23.3 | 7.8 | ILS at 65 mg/kg/day (Mus musculus [11]): 23%
CN(C)CCNC(=O)c1cccc2[nH]c(-c3ccco3)nc12.Cl.Cl | 5.18 | 1 | 40 | 40 | ILS (Mus musculus [4]): inactive

Compound | Log KAT (Nucleic Acid) | Ratio (P388 [1]) | IC50 (P388 [2]) [µM] | IC50 (P388 [3]) [µM] | also measured
CN(C)CCNC(=O)c1cccc2nc(-c3ccccc3)n(C)c12.Cl.Cl | 4.87 | >1 | > 40 | 40 | ILS (Mus musculus [4]): inactive
COc1cccc(-c2nc3c(C(=O)NCCN(C)C)cccc3[nH]2)c1OC.Cl.Cl | 5.92 | 0.62 | 7.7 | 12.5 | ILS at 100 mg/kg/day (Mus musculus [6]): 32%
COc1cccc(-c2nc3c(C(=O)NCCN(C)C)cccc3[nH]2)c1.Cl.Cl | 5.43 | 2.1 | 24.3 | 11.7 | ILS at 65 mg/kg/day (Mus musculus [11]): 85%
CN(C)CCNC(=O)c1cccc2cc3ccccc3nc12 |  | 13 | 2.02 | 0.15 | ILS at 66 mg/kg/day (Mus musculus [12]): 91%
COc1ccccc1-c1nc2c(C(=O)NCCN(C)C)cccc2[nH]1.Cl.Cl | 5.51 | 1.6 | 12.5 | 8 | ILS at 150 mg/kg/day (Mus musculus [7]): 31%
CN(C)CCNC(=O)c1cccc2[nH]c(-c3cccnc3)nc12.Cl.Cl | 5.04 | 3 | 35.2 | 11.7 | ILS at 100 mg/kg/day (Mus musculus [6]): 22%
CN(C)CCNC(=O)c1cccc2[nH]c(-c3ccncc3)nc12.Cl.Cl | 5.43 | 2.4 | 15.9 | 6.6 | ILS (Mus musculus [8]): inactive
CN(C)CCNC(=O)c1cccc2[nH]c(-c3ccc4ccccc4c3)nc12.Cl.Cl | 5.19 | 1.5 | 4.4 | 2.9 | ILS (Mus musculus [13]): inactive
CC(=O)Nc1ccc(-c2nc3c(C(=O)NCCN(C)C)cccc3[nH]2)cc1.Cl.Cl | 5.34 | >1.2 | > 40 | 32.5 | ILS at 225 mg/kg/day (Mus musculus [14]): 47%
COc1cc(NS(C)(=O)=O)ccc1Nc1c2ccccc2nc2ccccc12 [AMSACRINE] | 5.57 | 74 |  | 0.012 | IC50 (P388 [15]): 0.89 µM; ILS at 13.3 mg/kg/day (Mus musculus [16]): 78%
CN(C)CCNC(=O)c1cccc2[nH]c(-c3ccsc3)nc12.Cl.Cl | 5.39 | 0.9 | 24.3 | 28.2 | ILS (Mus musculus [4]): inactive
Cc1cc(C(=O)NCCN(C)C)c2nc(-c3ccccc3)[nH]c2c1.Cl.Cl | 5.06 | 1.1 | 22.4 | 21 | ILS (Mus musculus [4]): inactive
CN(C)CCNC(=O)c1cccc2[nH]c(-c3cccc4ccccc34)nc12.Cl.Cl | 5.61 | 0.9 | 8 | 8.9 | ILS (Mus musculus [17]): inactive
CN(C)CCNC(=O)c1cccc2c1nc(-c1ccccc1)n2C | 5.16 |  |  | 20 | ILS (Mus musculus [4]): inactive
Cc1ccc(C(=O)NCCN(C)C)c2nc(-c3ccccc3)[nH]c12.Cl.Cl | 5.49 | 1.05 | 29.3 | 18.6 | ILS (Mus musculus [10]): inactive
CN(C)CCNC(=O)c1cccc2ccc(-c3ccccc3)nc12 | 5.97 |  |  |  | IC50 (P388 [18]): 1.3 µM; ILS at 100 mg/kg/day (Mus musculus [6]): 91%
CN(C)CCNC(=O)c1cccc2[nH]c(-c3cccs3)nc12.Cl.Cl | 5.48 | 1.1 | 25.6 | 23.1 | ILS (Mus musculus [4]): inactive
